Test results published in ChEMBL document CHEMBL1134406, “Azepanone-based inhibitors of human and rat cathepsin K” (J Med Chem, 2001).

Experiments:
Cathepsin B = Cathepsin B (Homo sapiens, UniProt P07858); assay: Inhibitory activity against Human cathepsin B
Cathepsin K [1] = target: T1, Cathepsin K (Homo sapiens, UniProt P43235); assay: Inhibition of Human cathepsin K
T1 sequence (P43235 whole entry): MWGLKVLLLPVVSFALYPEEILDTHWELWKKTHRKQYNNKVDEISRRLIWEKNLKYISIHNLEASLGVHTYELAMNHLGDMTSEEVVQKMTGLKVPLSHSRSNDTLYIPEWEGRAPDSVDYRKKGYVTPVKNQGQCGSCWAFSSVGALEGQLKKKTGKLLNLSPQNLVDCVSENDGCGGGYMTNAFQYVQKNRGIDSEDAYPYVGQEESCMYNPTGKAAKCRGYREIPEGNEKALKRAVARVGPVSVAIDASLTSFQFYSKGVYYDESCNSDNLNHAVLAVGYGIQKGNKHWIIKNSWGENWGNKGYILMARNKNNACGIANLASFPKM

Cathepsin S = Cathepsin S (Homo sapiens, UniProt P25774); assay: Inhibitory activity against Human cathepsin S
Cathepsin S, sequence (P25774 whole entry): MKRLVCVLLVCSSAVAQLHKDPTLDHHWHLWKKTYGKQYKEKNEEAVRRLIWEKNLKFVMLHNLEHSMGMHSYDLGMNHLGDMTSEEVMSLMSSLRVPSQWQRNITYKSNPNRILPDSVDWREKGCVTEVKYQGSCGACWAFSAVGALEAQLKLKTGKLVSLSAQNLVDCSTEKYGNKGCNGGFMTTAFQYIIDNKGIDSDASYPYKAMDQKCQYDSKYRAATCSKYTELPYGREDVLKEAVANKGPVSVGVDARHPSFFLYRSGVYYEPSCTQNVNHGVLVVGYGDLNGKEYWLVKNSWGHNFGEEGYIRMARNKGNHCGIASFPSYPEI

[2] = Volume of distribution in male Sprague-Dawley rat; format: ADME, organism-based; details: in vivo, read-out: Vdss
Method in brief: (§1)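 Crossover in rats over 2 study days, 2 days apart: 30-min IV infusion on day 1, oral bolus gavage in the same animals on day 2. Blood taken from lateral tail vein, plasma by centrifugation, drug quantified by LC/MS/MS (LLOQ 5–10 ng/mL). PK parameters from plasma concentration–time data by standard analysis.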

[3] = plasma clearance in male Sprague-Dawley rat; format: ADME, organism-based; method in brief: as §1
Cathepsin K [4] = target: T2, Cathepsin K (Rattus norvegicus, UniProt O35186); assay: Inhibitory activity against Rat cathepsin K
T2 sequence (O35186 whole entry): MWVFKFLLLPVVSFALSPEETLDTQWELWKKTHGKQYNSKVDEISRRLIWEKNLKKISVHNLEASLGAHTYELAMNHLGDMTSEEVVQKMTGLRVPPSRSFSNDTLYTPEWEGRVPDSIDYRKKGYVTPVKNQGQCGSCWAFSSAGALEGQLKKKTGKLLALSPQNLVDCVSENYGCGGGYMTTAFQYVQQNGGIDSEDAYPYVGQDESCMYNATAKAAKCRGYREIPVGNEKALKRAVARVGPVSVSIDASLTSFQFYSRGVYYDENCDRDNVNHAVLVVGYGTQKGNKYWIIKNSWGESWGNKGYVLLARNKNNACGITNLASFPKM

[5] = half life period in male Sprague-Dawley rat; format: ADME, organism-based; details: in vivo; method in brief: as §1
Procathepsin L = Procathepsin L (Homo sapiens, UniProt P07711); assay: Inhibitory activity against Human cathepsin L
Procathepsin L, sequence (P07711 whole entry): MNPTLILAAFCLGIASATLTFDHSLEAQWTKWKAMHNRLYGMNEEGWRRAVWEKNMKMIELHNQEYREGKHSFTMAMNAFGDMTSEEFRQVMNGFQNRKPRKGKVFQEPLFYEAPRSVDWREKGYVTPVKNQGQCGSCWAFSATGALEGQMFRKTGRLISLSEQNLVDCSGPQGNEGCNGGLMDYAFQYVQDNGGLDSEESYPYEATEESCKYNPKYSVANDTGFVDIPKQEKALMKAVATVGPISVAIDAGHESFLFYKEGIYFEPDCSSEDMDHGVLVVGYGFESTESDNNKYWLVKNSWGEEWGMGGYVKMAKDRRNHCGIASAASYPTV

[6] = Bioavailability in rat (Sprague-Dawley) (male); format: ADME, organism-based; details: in vivo; method in brief: as §1
Cathepsin K [7] = target: T1, Cathepsin K; assay: In vitro IC50 value was measured using in situ cytochem assay.
[8] = volume distribution in male Sprague-Dawley rat; format: ADME, organism-based; details: in vivo, read-out: Vdss; method in brief: as §1

| Compound | Ki (Cathepsin B) | Ki (Cathepsin K [1]) | Ki (Cathepsin S) | clearance [3] | half-life [5] | bioavailability [6] | further results |
| --- | --- | --- | --- | --- | --- | --- | --- |
| CC(C)C[C@H](NC(=O)OCc1ccccc1)C(=O)N1CCC(NC(=O)[C@@H](CC(C)C)NC(=O)OCc2ccccc2)C(=O)C1 (stereo partly drawn) | 440 nM | 2.6 nM | – | – | – | – | – |
| CC(C)C[C@H](NC(=O)OCc1ccccc1)C(=O)NCC(=O)CNC(=O)[C@H](CC(C)C)NC(=O)OCc1ccccc1 | – | – | 890 nM | – | – | – | – |
| CC(C)C[C@H](NC(=O)c1cc2cc(OCCN3CCOCC3)ccc2o1)C(=O)N[C@H]1CCCN(C(=O)Cc2cccc(-c3ccccn3)c2)CC1=O | 100 nM | 0.0048 nM | 14 nM | 39.7 mL/min/kg | 338 min | 2.1% | Vd [2]: 1.29 L/kg; Ki (Cathepsin K [4]): 4.8 nM; Ki (Procathepsin L): 0.49 nM; IC50 (Cathepsin K [7]): 30 nM |
| CC(C)C[C@H](NC(=O)OCc1ccccc1)C(=O)N[C@@H]1CCCN(C(=O)[C@H](CC(C)C)NC(=O)OCc2ccccc2)CC1=O | – | 15 nM | 97 nM | – | – | – | Ki (Procathepsin L): 290 nM |
| CC(C)C[C@H](NC(=O)c1cc2ccccc2o1)C(=O)N[C@H]1CCCN(S(=O)(=O)c2ccccn2)CC1=O | 500 nM | – | – | 49.2 mL/min/kg | 29.8 min | 42.1% | Vd [2]: 1.86 L/kg; Ki (Cathepsin K [4]): 60 nM; Ki (Procathepsin L): 2.2 nM |
| CC(C)C[C@H](NC(=O)c1cc2ccccc2o1)C(=O)NC1CCCN(S(=O)(=O)c2ccccn2)CC1O (stereo partly drawn) | – | > 1000 nM | – | – | – | – | – |
| CC(C)C[C@H](NC(=O)OCc1ccccc1)C(=O)N1CC(=O)C(NC(=O)[C@@H](CC(C)C)NC(=O)OCc2ccccc2)C1 (stereo partly drawn) | > 1000 nM | 2.3 nM | – | – | – | – | – |
| CC(C)C[C@H](NC(=O)c1cc2cc(OCCN3CCOCC3)ccc2o1)C(=O)N[C@@H]1CCCN(C(=O)Cc2cccc(-c3ccccn3)c2)CC1=O | – | 4.7 nM | – | – | – | – | – |
| CC(C)C[C@H](NC(=O)c1cc2ccccc2o1)C(=O)NCC(=O)CNS(=O)(=O)c1ccccn1 | – | 1.6 nM | – | 33.1 mL/min/kg | 27 min | 3.3% | Vd [8]: 0.65 L/kg |
| CC(C)C[C@H](NC(=O)OCc1ccccc1)C(=O)N1CCCC(NC(=O)[C@@H](CC(C)C)NC(=O)OCc2ccccc2)C(=O)C1 (stereo partly drawn) | – | 30 nM | – | – | – | – | – |
| CC(C)C[C@H](NC(=O)c1cc2ccccc2o1)C(=O)N[C@@H](C)C(=O)CNS(=O)(=O)c1ccccn1 | 59 nM | 7.5 nM | 20 nM | 32.5 mL/min/kg | 33.2 min | 3.2% | Vd [2]: 0.71 L/kg |
| CC(C)C[C@H](NC(=O)c1cc2ccccc2o1)C(=O)N[C@@H]1CCCN(S(=O)(=O)c2ccccn2)CC1=O | – | – | – | 51.9 mL/min/kg | 33.2 min | 9.7% | Vd [8]: 1.64 L/kg |
| CC(C)C[C@H](NC(=O)OCc1ccccc1)C(=O)NC1CCCN(C(=O)[C@H](CC(C)C)NC(=O)OCc2ccccc2)CC1=O (stereo partly drawn) | – | 2 nM | 26 nM | – | – | – | Ki (Procathepsin L): 47 nM |
| CC(C)C[C@H](NC(=O)c1cc2ccccc2o1)C(=O)N[C@@H](C)C(=O)CN(C)S(=O)(=O)c1ccccn1 | – | 670 nM | – | 44.6 mL/min/kg | 21.5 min | 2.5% | Vd [8]: 1.15 L/kg |
| CC(C)C[C@H](NC(=O)c1cc2cc(OCCN3CCOCC3)ccc2o1)C(=O)NC1CCCN(C(=O)Cc2cccc(-c3ccccn3)c2)CC1O (stereo partly drawn) | – | 54 nM | – | – | – | – | – |
